Experiments:
[1] = test system: PC-12; assay: Effective concentration to induce 50 % protection of rat PC12 cells from camptothecin-induced cell death; assay type: functional, cell-based
Procedure, shortened: (§1)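 PC12 cells grown in RPMI1640 with 10% horse serum and 5% fetal calf serum to 70–80% confluence, seeded at 2.2×10^4 cells/mL, grown 12 h. Pretreated 6 h with compound (100–400 nM, 0.4% DMSO final), then camptothecin 40 μM for 24 h. Live cells read by BCECF AM (5 μM, 45 min) fluorescence, ex 490/em 535 nm. EC25/EC50 from logit plot versus log concentration, n = 3.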

[2] = Neuronal survival of cells in response to compound (100 nM) addition to etoposide (2.5 uM) to hippocampal neurons; assay type: functional, Rattus norvegicus, Hippocampus
Procedure, shortened: (§2)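 Primary hippocampal cultures from embryonic day 18 Sprague–Dawley rats, used at 9–10 days in Neurobasal/B-27 medium. Compound added 1 h before the DNA-damaging agent (camptothecin or etoposide); the agents were made as 500× DMSO stocks. Viable neurons (intact neurites, smooth round soma) were counted in premarked fields before treatment and 24 h after. Results are given as percent survival, mean ± SD.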

[3] = Neuronal survival of cells in response to compound (100 nM) addition to camptothecin (5 uM) to hippocampal neurons; assay type: functional, Rattus norvegicus, Hippocampus; procedure, shortened: as §2
[4] = test system: PC-12; assay: Effective concentration to induce 25 % protection of rat PC12 cells from camptothecin-induced cell death; assay type: functional; procedure, shortened: as §1
[5] = Neuroprotective action against glutamate (20 uM) induced cell death in hippocampal neurons; assay type: functional, Rattus norvegicus, Hippocampus
Procedure, shortened: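 E18 Sprague–Dawley rat hippocampal cultures (9–10 days old) were pretreated with compound (0.04 μM) 1 h before glutamate in Locke's medium; glutamate came from a fresh 200× saline stock. Viable neurons in premarked fields were counted before treatment and 24 h after insult onset, judged by neurite and soma morphology. Results are given as percent survival, mean ± SD.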

[6] = Neuronal survival of cells in response to compound (100 nM) addition to etoposide (2.5 uM) to rat hippocampal neurons; assay type: functional, Hippocampus; procedure, shortened: as §2
[7] = Neuronal survival of cells in response to compound (100 nM) addition to camptothecin (5 uM) to rat hippocampal neurons; assay type: functional, Hippocampus; procedure, shortened: as §2

Compound | EC50 [1] [nM] | Survival [2] [%] | Survival [3] [%] | EC25 [4] [µM] | Survival [5] [%] | Survival [6] [%] | Survival [7] [%]
CCC(=O)Cn1c2c(oc1=N)CCCC2 | 145 | – | – | – | – | – | –
Br.CCC(=O)Cn1c2c(sc1=N)CCCC2 | 570 | 71 | 65 | 0.41 | 43 | – | –
COc1ccc(C(=O)Cn2c3c(sc2=N)CCCC3)cc1 | 180 | – | – | 0.15 | – | – | –
N=c1sc2c(n1CC(=O)c1ccc(F)cc1)CCCC2 | 380 | – | – | 0.3 | – | – | –
Br.N=c1sc2c(n1Cc1ccccc1)CCCC2 | 740 | 78 | 61 | 0.415 | 43 | – | –
N=c1sc2c(n1CC(=O)c1ccc(Cl)cc1)CCCC2 | 190 | – | – | 0.12 | – | – | –
Nc1nc2c(s1)CCCC2 | 8750 | – | – | 0.855 | – | – | –
N=c1sc2c(n1CC(=O)c1ccccc1)CCCC2 | 170 | – | – | 0.08 | – | – | –
CCOC(=O)Cn1c2c(sc1=N)CCCC2 | 595 | – | – | 0.23 | – | – | –
COc1cccc(C(=O)Cn2c3c(sc2=N)CCCC3)c1 | 420 | – | – | 0.34 | – | – | –
Br.Cc1ccc(C(=O)Cn2c3c(sc2=N)CC(C)CC3)cc1 (configuration not stated) | 305 | – | – | 0.1 | – | 60 | 29
N=c1sc2c(n1CC(=O)c1ccc([N+](=O)[O-])cc1)CCCC2 | 410 | – | – | 0.23 | – | – | –
N=c1sc2c(n1CC(=O)c1ccc(-c3ccccc3)cc1)CCCC2 | 770 | – | – | 0.34 | – | – | –
Cc1ccc(C(=O)Cn2c3c(oc2=N)CCCC3)cc1 | 70 | – | – | 0.035 | – | – | –
COc1ccccc1C(=O)Cn1c2c(sc1=N)CCCC2 | 350 | – | – | 0.25 | – | – | –

Source: ChEMBL document CHEMBL1136009, “Novel p53 inactivators with neuroprotective action: syntheses and pharmacological evaluation of 2-imino-2,3,4,5,6,7-hexahydrobenzothiazole and 2-imino-2,3,4,5,6,7-hexahydrobenzoxazole derivatives” (J Med Chem, 2002)
